These results are taken from PubChem BioAssay.

The structures appear in SMILES notation. Activity calls are given as the source filed them.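 Rule for the calls, unless noted: active = Her2 level under about 52% in both replicate screens, with viability over 70% of control (limit read from the data); inconclusive = Her2 under the limit in one screen only, or viability under 70%; inactive = Her2 level above the set limit.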

Assay [1] in a line: reducers of endogenous Her2 protein level, primary screen, SKBR3 breast tumor cells, AlphaScreen, ATP viability (AID 461).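 For Her2 level: lower value means less Her2 protein in the cells.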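 For viability: percent of carrier control wells set as 100% viability.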 The conditions noted are these: 18-24 h, measured here: SKBR3 viability, ATP luminescence, at 10 µM.
Assay [2] concerns the target Receptor tyrosine-protein kinase erbB-2 (Homo sapiens) (UniProt P04626). The description is as above. The conditions noted are these: 18-24 h, at 10 µM, stronger effect = lower value.
A short description of assay [3]: SK-BR-3 cell growth inhibitors, pilot screen, 24 h, human (AID 572;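 active = viability at or below 10% of carrier control in both of two separate runs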;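 note: compound exposure lasted between 18 and 24 h rather than exactly 24 h; 100% = carrier-treated control wells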). The conditions noted are these: SK-BR-3 viability, CellTiter-Glo luminescence, at 10 µM, stronger effect = lower value.
Assay [4] is described as follows: HUVEC growth inhibition – cell-based, human, primary screen (AID 575;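 active = viability at or below 30% in both replicate assays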;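 note: 100% = median of untreated cell wells with 0.1% DMSO on each plate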). The conditions noted are these: HUVEC proliferation, CellTiter-Glo luminescence, 72 h; at 10 µM; stronger effect = lower value. Summed up: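 Test system: primary human umbilical vein endothelial cells; medium: endothelial basal medium with 2% FBS plus growth supplements; dosing: 10 µM compound only; times: 72 h treatment at 37 °C; signal: CTG luminescence; read-out: % viability relative to median vehicle-well signal on each plate; control set: vehicle and MePR control wells; plate: 384-well, collagen-coated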

Assay [5] in a line: growth inhibitors of H69AR lung tumor, primary screen, human, duplicate replicates (AID 580;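 active = viability at or under a set limit in both replicates, limit being median viability minus 3 SD, cut at about 48% in these data, passing the limit was not always enough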;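 note: 100% = mean luminescence of untreated wells and 0% = no signal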). The conditions noted are these: H69AR lung tumor cells viability, ATP luminescence, 72 h; at 10 µM; stronger effect = lower value.
The nature of assay [6]: reversal of MRP1-mediated doxorubicin resistance, pilot screen, H69AR cells, doxorubicin co-treatment (AID 601;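 active = viability loss from added drug above about 55%, and viability with drug at most 40%, in both replicates, limit read from the data, passing the limit was not always enough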). The conditions noted are these: CellTiter-Glo, 72 h, at 10 µM; for differential viability (reversal): stronger effect = higher value.
Assay [7] can be described thus: 384-well plate pilot, post-Golgi transport modulator project, inhibition of yeast transport mutant growth (AID 636; in the data active = inhibition above about 31%). The conditions noted are these: absorbance 615 nm, about 18 h, stronger effect = higher value.
Assay [8] is described as follows: growth suppression of yeast trafficking mutant, preliminary HTS, modulators of trafficking downstream of Golgi apparatus project, 1536-format plate, OD 615 nm (AID 637; in the data active = inhibition above about 30%). The conditions noted are these: yeast transport mutant growth, absorbance 615 nm, 18 h; stronger effect = higher value.
Where [9] appears, read: H69AR cells + 2 uM doxorubicin, measured here: viability with 2 uM doxorubicin, stronger effect = lower value.
Setting [10] is: H69AR cells, compound alone cytotoxicity.

Chain of Receptor tyrosine-protein kinase erbB-2 (Homo sapiens) (P04626 whole entry, looked up): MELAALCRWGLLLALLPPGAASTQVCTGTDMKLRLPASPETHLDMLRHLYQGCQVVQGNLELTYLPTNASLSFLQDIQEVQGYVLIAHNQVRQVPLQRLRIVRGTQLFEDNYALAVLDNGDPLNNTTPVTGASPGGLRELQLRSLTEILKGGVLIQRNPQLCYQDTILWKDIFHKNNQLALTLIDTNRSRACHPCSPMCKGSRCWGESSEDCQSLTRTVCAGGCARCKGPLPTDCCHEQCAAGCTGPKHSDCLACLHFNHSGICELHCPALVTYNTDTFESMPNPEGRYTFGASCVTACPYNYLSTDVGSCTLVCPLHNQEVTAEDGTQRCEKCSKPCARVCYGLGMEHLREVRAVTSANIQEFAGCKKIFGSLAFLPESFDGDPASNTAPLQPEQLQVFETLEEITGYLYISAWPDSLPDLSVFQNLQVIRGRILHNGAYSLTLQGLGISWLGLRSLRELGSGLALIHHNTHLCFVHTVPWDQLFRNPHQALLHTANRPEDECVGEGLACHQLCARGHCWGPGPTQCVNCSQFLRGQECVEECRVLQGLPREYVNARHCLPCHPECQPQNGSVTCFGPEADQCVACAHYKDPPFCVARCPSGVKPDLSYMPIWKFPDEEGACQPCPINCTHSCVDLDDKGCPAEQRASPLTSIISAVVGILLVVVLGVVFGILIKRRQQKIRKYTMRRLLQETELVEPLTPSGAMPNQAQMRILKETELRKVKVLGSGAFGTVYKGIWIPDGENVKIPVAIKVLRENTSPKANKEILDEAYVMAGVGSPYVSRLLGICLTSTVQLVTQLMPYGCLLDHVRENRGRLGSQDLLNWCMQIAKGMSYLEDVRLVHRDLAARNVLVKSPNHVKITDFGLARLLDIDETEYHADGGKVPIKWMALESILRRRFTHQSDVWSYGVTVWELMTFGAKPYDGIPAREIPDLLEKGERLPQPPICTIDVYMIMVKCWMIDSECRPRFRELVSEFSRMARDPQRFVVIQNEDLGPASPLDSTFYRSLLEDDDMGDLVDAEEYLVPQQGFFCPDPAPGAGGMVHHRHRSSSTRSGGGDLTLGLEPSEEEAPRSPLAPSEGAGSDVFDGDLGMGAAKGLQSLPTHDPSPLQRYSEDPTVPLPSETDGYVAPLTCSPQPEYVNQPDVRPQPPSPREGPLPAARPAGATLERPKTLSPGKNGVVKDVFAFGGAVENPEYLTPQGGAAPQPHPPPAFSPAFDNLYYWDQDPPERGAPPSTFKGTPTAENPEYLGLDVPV

For the molecule `Cc1ccc(Cn2nnc3c(=O)[nH]c(C4CCN(C(=O)c5cccs5)CC4)nc32)cc1`, the viability in assay [1] is 90.5%; in assay [3], 90.5% (inactive); in assay [4], 73.4% (inactive); in assay [5], 86% (inactive); in assay [6] (setting [9]), 83.8%; in assay [6] (setting [10]), 86%. Also, the Her2 level in assay [2] was 84% (inactive). Moreover, in assay [6] (H69AR cells + 2 uM doxorubicin), the differential viability (reversal) was 2.21% (inactive). The inhibition in assay [7] is -3.73% (inactive); in assay [8], -1.94% (inactive).
For the molecule `N#C/C(C(=O)N1CCOCC1)=C1/SC(Cc2ccccc2)C(=O)N1c1ccccc1` (stereo not given), the viability in assay [1] is 92%; in assay [3], 92% (inactive); in assay [4] it was 99.4% (inactive); in assay [5] it was 98.4% (inactive); in assay [6] (setting [9]), 102%; in assay [6] (setting [10]), 98.4%. For the same molecule, in assay [2], the Her2 level is 90.5% (inactive). Also, the differential viability (reversal) in assay [6] (H69AR cells + 2 uM doxorubicin) was -3.21% (inactive). For the same molecule, the inhibition in assay [7] was -3.55% (inactive); in assay [8], -4.91% (inactive).
As to `Cc1cccc(-n2ccnc2SCC(=O)Nc2cc(C)on2)c1`, the viability in assay [1] is 96%; in assay [3], 96% (inactive); in assay [4], 96.3% (inactive); in assay [5], 99.1% (inactive); in assay [6] (setting [9]) it was 80.4%; in assay [6] (setting [10]), 99.1%. In addition, the Her2 level in assay [2] is 102% (inactive). For the same molecule, in assay [6] (H69AR cells + 2 uM doxorubicin), the differential viability (reversal) was 18.6% (inactive). Further, the results for the inhibition in assay [7] and in assay [8] were 0.79% (inactive) and -4.91% (inactive), respectively.
Regarding `COC(=O)c1ccc(Cl)c(NC(C)=O)c1`, the viability in assay [1] is 108%; in assay [3], 108% (inactive); in assay [4], 70.9% (inactive); in assay [5] it was 97.2% (inactive); in assay [6] (setting [9]) it was 89.5%; in assay [6] (setting [10]), 97.2%. Moreover, the Her2 level in assay [2] was 99.5% (inactive). The differential viability (reversal) in assay [6] (H69AR cells + 2 uM doxorubicin) was 7.73% (inactive). The inhibition in assay [7] is -1.17% (inactive); in assay [8] it was -0.33% (inactive).
For the molecule `CCOC(=O)c1nnc(-c2ccccc2)o1`, the viability was 101% in assay [1]; 101% (inactive) in assay [3]; 86.1% (inactive) in assay [4]; 88.1% (inactive) in assay [5]; 79% in assay [6] (setting [9]); 88.1% in assay [6] (setting [10]). Further, the Her2 level in assay [2] is 87.5% (inactive). Besides, the differential viability (reversal) in assay [6] (H69AR cells + 2 uM doxorubicin) was 9.09% (inactive). Besides, the inhibition in assay [7] was -1.56% (inactive); in assay [8], -1.43% (inactive).
On to `CCOc1ccccc1CN1C(=O)c2ccccc2C1C(=O)NCC1CCCO1` (stereo not given), for which the viability in assay [1] is 104%; in assay [3] it was 104% (inactive); in assay [4], 98.3% (inactive); in assay [5] it was 101% (inactive); in assay [6] (setting [9]), 105%; in assay [6] (setting [10]), 101%. Further, in assay [2], the Her2 level was 104% (inactive). Also, in assay [6] (H69AR cells + 2 uM doxorubicin), the differential viability (reversal) is -4.52% (inactive). Moreover, the figures for the inhibition in assay [7] and in assay [8] were -1.47% (inactive) and -0.32% (inactive), respectively.
On to `CCOC(=O)N1CCN(S(=O)(=O)c2ccc(Br)s2)CC1`, for which the viability was 103% in assay [1]; 103% (inactive) in assay [3]; 100% (inactive) in assay [4]; 94.4% (inactive) in assay [5]; 86.5% in assay [6] (setting [9]); 94.4% in assay [6] (setting [10]). Moreover, the Her2 level in assay [2] is 112% (inactive). The differential viability (reversal) in assay [6] (H69AR cells + 2 uM doxorubicin) is 7.92% (inactive). Moreover, the inhibition in assay [7] was -3.03% (inactive); in assay [8] it was 2.95% (inactive).
Take `[N-]=[N+]=CC(=O)CC(c1ccccc1)N1C(=O)c2ccccc2C1=O` (stereo not given): the viability in assay [1] was 93.5%; in assay [3] it was 93.5% (inactive); in assay [4], 97.8% (inactive); in assay [5] it was 103% (inactive); in assay [6] (setting [9]), 97%; in assay [6] (setting [10]) it was 103%. Besides, in assay [2], the Her2 level is 106% (inactive). For the same molecule, in assay [6] (H69AR cells + 2 uM doxorubicin), the differential viability (reversal) is 5.81% (inactive). Further, the inhibition was -0.91% (inactive) in assay [7] and -4.29% (inactive) in assay [8].
Take `Cc1onc(-c2ccccc2Cl)c1C(=O)NCc1cccnc1`: the viability in assay [1] was 103%; in assay [3] it was 103% (inactive); in assay [4] it was 110% (inactive); in assay [5], 94.5% (inactive); in assay [6] (setting [9]), 85.4%; in assay [6] (setting [10]), 94.5%. Moreover, in assay [2], the Her2 level was 102% (inactive). Besides, the differential viability (reversal) in assay [6] (H69AR cells + 2 uM doxorubicin) was 9.16% (inactive). For the same molecule, the inhibition in assay [7] was -4.8% (inactive); in assay [8] it was 6.13% (inactive).
Consider `CCC1CCCCN1S(=O)(=O)c1ccc(C(=O)Nc2nnc(-c3cccs3)o2)cc1` (stereo not given), for which the viability in assay [1] is 79.5%; in assay [3], 79.5% (inactive); in assay [4] it was 3.2% (active); in assay [5], 16.7% (active); in assay [6] (setting [9]) it was 44.9%; in assay [6] (setting [10]), 16.7%. The Her2 level in assay [2] is 91.5% (inactive). The differential viability (reversal) in assay [6] (H69AR cells + 2 uM doxorubicin) is -28.1% (inactive). Also, the inhibition in assay [7] was -8.68% (inactive); in assay [8] it was 9.64% (inactive).
For `CCn1c(Cc2ccc(OC)cc2)nnc1SCC(=O)Nc1cccc(C(=O)OC)c1`, the viability in assay [1] is 89.5%; in assay [3], 89.5% (inactive); in assay [4], 85.8% (inactive); in assay [5], 103% (inactive); in assay [6] (setting [9]), 95.7%; in assay [6] (setting [10]), 103%. Further, the Her2 level in assay [2] was 86.5% (inactive). Moreover, in assay [6] (H69AR cells + 2 uM doxorubicin), the differential viability (reversal) is 7.12% (inactive). Besides, the inhibition in assay [7] was -1.45% (inactive); in assay [8] it was -2.86% (inactive).
Consider `CSCCC(NC(=O)c1ccco1)C(=O)OC(C)C(=O)NC(=O)NC1CCCCC1` (stereo not given), for which the viability is 88% in assay [1]; 88% (inactive) in assay [3]; 96.1% (inactive) in assay [4]; 111% (inactive) in assay [5]; 95% in assay [6] (setting [9]); 111% in assay [6] (setting [10]). The Her2 level in assay [2] was 99% (inactive). Besides, the differential viability (reversal) in assay [6] (H69AR cells + 2 uM doxorubicin) is 16.1% (inactive). Further, the results for the inhibition in assay [7] and in assay [8] were -3.9% (inactive) and 8.52% (inactive), respectively.
With `COC(=O)c1nn(-c2ccc(-c3ccccc3)cc2)cc1O`, the viability was 94% in assay [1]; 94% (inactive) in assay [3]; 92.6% (inactive) in assay [4]; 89.2% (inactive) in assay [5]; 85.1% in assay [6] (setting [9]); 89.2% in assay [6] (setting [10]). In addition, the Her2 level in assay [2] was 97% (inactive). In addition, in assay [6] (H69AR cells + 2 uM doxorubicin), the differential viability (reversal) was 4.12% (inactive). For the same molecule, the inhibition was -4.27% (inactive) in assay [7] and -8.06% (inactive) in assay [8].
As for `CCOC(=O)c1cnc(-n2nc(C)cc2C)nc1Nc1cccc(C(C)=O)c1`, the viability was 87.5% in assay [1]; 87.5% (inactive) in assay [3]; 95.7% (inactive) in assay [4]; 88% (inactive) in assay [5]; 97.5% in assay [6] (setting [9]); 88% in assay [6] (setting [10]). In addition, in assay [2], the Her2 level is 110% (inactive). Besides, the differential viability (reversal) in assay [6] (H69AR cells + 2 uM doxorubicin) is -9.45% (inactive). Besides, the inhibition in assay [7] was 1.32% (inactive); in assay [8], -4.35% (inactive).
For `CCOc1cccc(OCCOCCN2CCCC2)c1`, the viability in assay [1] was 107%; in assay [3], 107% (inactive); in assay [4], 91.3% (inactive); in assay [5], 89.4% (inactive); in assay [6] (setting [9]), 90.5%; in assay [6] (setting [10]), 89.4%. Besides, the Her2 level in assay [2] was 89% (inactive). The differential viability (reversal) in assay [6] (H69AR cells + 2 uM doxorubicin) is -1.11% (inactive). Further, the inhibition was -6.22% (inactive) in assay [7] and -3.17% (inactive) in assay [8].
